Reference: ChEMBL document CHEMBL1147012 (Bioorg Med Chem Lett, 2006)
Calls of active or inactive are those of the source. The rule behind the calls is not given here.

Key:
[1] = target: Tubulin; assay: Inhibition of microtubule polymerization; assay type: functional, Homo sapiens
Outline: (§1)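 Microtubule polymerization assay run with a fixed, short incubation time.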

[2] = tested on: PC-3; assay: Cytotoxicity against human PC3 cell line; assay type: functional, cell-based
[3] = target: T1, Tubulin (Homo sapiens) (UniProt P68371+Q9H4B7+P0DPH7+P68366+Q13509+Q71U36+P04350+Q3ZCM7+P07437+P68363+Q9BQE3+Q6PEY2+Q13885+Q9BVA1+Q9BUF5); assay: Inhibition of microtubule polymerization up to 150 uM; assay type: functional; outline: as §1
[4] = target: T1, Tubulin (Homo sapiens); assay: Inhibition of microtubule polymerization up to 150 uM

Row | IC50 [1] [nM] | Activity [3] | Activity [4] | Compound | IC50 [2] [nM]
1 | 9700 |  |  | COc1cc2c(c(OC)c1OC)-c1ccc(OC)c(=O)cc1[C@@H](NS(=O)(=O)c1ccc([N+](=O)[O-])cc1[N+](=O)[O-])CC2 | 50
2 | 59000 |  |  | COc1cc2c(c(OC)c1OC)-c1ccc(=O)c(OC)cc1[C@@H](NS(=O)(=O)c1ccc([N+](=O)[O-])cc1[N+](=O)[O-])CC2 | 10200
3 |  |  |  | COc1cc2c(c(OC)c1OC)-c1ccc(=O)c(OC)cc1[C@@H](Nc1ccc([N+](=O)[O-])cc1[N+](=O)[O-])CC2 | 5700
4 | 58000 |  |  | COc1cc2c(c(OC)c1OC)-c1ccc(=O)c(OC)cc1[C@@H](NS(=O)(=O)c1ccccc1[N+](=O)[O-])CC2 | 905
5 |  |  |  | COc1cc2c(c(OC)c1OC)-c1ccc(OC)c(=O)cc1[C@@H](NCC(C)=O)CC2 | 7.6
6 | 4600 |  |  | COc1cc2c(c(OC)c1OC)-c1ccc(OC)c(=O)cc1[C@@H](Nc1ccc([N+](=O)[O-])cc1[N+](=O)[O-])CC2 | 9
7 | 2200 |  |  | COc1cc2c(c(OC)c1OC)-c1ccc(OC)c(=O)cc1[C@@H](/N=C(/C)S)CC2 | 97.5
8 |  |  |  | COc1cc2c(c(OC)c1OC)-c1ccc(=O)c(OC)cc1[C@@H](NC(C)=O)CC2 [ISOCOLCHICINE] | 4600
9 |  | inactive |  | COc1cc2c(c(OC)c1OC)-c1ccc(=O)c(OC)cc1[C@@H](/N=C(/C)S)CC2 | 1750
10 |  |  |  | CCN[C@H]1CCc2cc(OC)c(OC)c(OC)c2-c2ccc(OC)c(=O)cc21 | 17.6
11 |  |  | inactive | CCN[C@H]1CCc2cc(OC)c(OC)c(OC)c2-c2ccc(=O)c(OC)cc21 | 1720
12 | 68000 |  |  | COc1cc2c(c(OC)c1OC)-c1ccc(=O)c(OC)cc1[C@@H](NCC(C)=O)CC2 | 93
13 | 5600 |  |  | COc1cc2c(c(OC)c1OC)-c1ccc(OC)c(=O)cc1[C@@H](NS(=O)(=O)c1ccccc1[N+](=O)[O-])CC2 | 19.8
